Results taken from ChEMBL document CHEMBL4819156, “Synthesis of novel 1H-Pyrazolo[3,4-b]pyridine derivatives as DYRK 1A/1B inhibitors” (Bioorg Med Chem Lett, 2021).
The source made the active and inactive calls. The rule behind the calls is not given here.

Columns and labels:
[1] = target: Dual specificity tyrosine-phosphorylation-regulated kinase 1A (Homo sapiens, UniProt Q13627); test: Inhibition of DYRK1A (unknown origin)
[2] = target: Dual specificity tyrosine-phosphorylation-regulated kinase 1B (Homo sapiens, UniProt Q9Y463); test: Inhibition of DYRK1B (unknown origin)
LoVo = test: Cytotoxicity against human LOVO cells assessed as reduction in cell viability; assay type: functional, cell-based
SW480 [3] = test: Cytotoxicity against human SW480 cells assessed as reduction in cell viability; assay type: functional, cell-based
SW480 [4] = test: Anticancer activity against human SW480 cells assessed decrease in nuclei size at 5 uM measured after 10 days by Hoechst33342 staining based 3D spheroid assay; assay type: functional, cell-based; conditions: time 10.0 day
In short: (§1)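 3D spheroids grown in poly-HEMA-coated U-bottom wells. Compound added at days 3, 5 and 7. Cells were stained with Hoechst33342 for nuclei, calcein AM for live cells and ethidium homodimer-1 for dead cells. Images were taken on day 10 at 50×.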

RKO = test: Cytotoxicity against human RKO cells assessed as reduction in cell viability; assay type: functional, cell-based
SW-620 [5] = test: Cytotoxicity against human SW-620 cells assessed as reduction in cell viability; assay type: functional, cell-based
DLD-1 [6] = test: Induction of autophagic cell death in human DLD-1 cells assessed as multi-vesicle formation; assay type: functional, cell-based
SW-620 [7] = test: Anticancer activity against human SW-620 cells assessed decrease in viable cells at 5 uM measured after 10 days by calcein AM staining based 3D spheroid assay; assay type: functional, cell-based; conditions: time 10.0 day; in short: as §1
SW480 [8] = test: Anticancer activity against human SW480 cells assessed dead cells at 5 uM measured after 10 days by Ethidium Homodimer-1 staining based 3D spheroid assay; assay type: functional, cell-based; conditions: time 10.0 day; in short: as §1
SW480 [9] = test: Anticancer activity against human SW480 cells assessed decrease in viable cells at 5 uM measured after 10 days by calcein AM staining based 3D spheroid assay; assay type: functional, cell-based; conditions: time 10.0 day; in short: as §1
SW-620 [10] = test: Anticancer activity against human SW-620 cells assessed decrease in nuclei size at 5 uM measured after 10 days by Hoechst33342 staining based 3D spheroid assay; assay type: functional, cell-based; conditions: time 10.0 day; in short: as §1
LS174T = test: Cytotoxicity against human LS174T cells assessed as reduction in cell viability; assay type: functional, cell-based
HCT-15 = test: Cytotoxicity against human HCT15 cells assessed as reduction in cell viability; assay type: functional, cell-based
HT-29 = test: Cytotoxicity against human HT29 cells assessed as reduction in cell viability; assay type: functional, cell-based
HCT-116 [11] = test: Induction of autophagic cell death in human HCT-116 cells assessed as multi-vesicle formation; assay type: functional, cell-based
SW-620 [12] = test: Anticancer activity against human SW-620 cells assessed dead cells at 5 uM measured after 10 days by Ethidium Homodimer-1 staining based 3D spheroid assay; assay type: functional, cell-based; conditions: time 10.0 day; in short: as §1
HCT-116 [13] = test: Cytotoxicity against human HCT116 cells assessed as reduction in cell viability; assay type: functional, cell-based
Colon cancer cell line = test: Cytotoxicity against patient-derived human colon cancer organoids assessed as reduction of crypt size and disruption of intact organoid structure at 10 uM measured after 5 days by Celltiter-glo luminescent assay relative to control; assay type: functional, cell-based; conditions: time 5.0 day
DLD-1 [14] = test: Cytotoxicity against human DLD-1cells assessed as reduction in cell viability; assay type: functional, cell-based
COLO 205 = test: Cytotoxicity against human COLO205 cells assessed as reduction in cell viability; assay type: functional, cell-based

Chain of Dual specificity tyrosine-phosphorylation-regulated kinase 1B (Q9Y463 whole entry): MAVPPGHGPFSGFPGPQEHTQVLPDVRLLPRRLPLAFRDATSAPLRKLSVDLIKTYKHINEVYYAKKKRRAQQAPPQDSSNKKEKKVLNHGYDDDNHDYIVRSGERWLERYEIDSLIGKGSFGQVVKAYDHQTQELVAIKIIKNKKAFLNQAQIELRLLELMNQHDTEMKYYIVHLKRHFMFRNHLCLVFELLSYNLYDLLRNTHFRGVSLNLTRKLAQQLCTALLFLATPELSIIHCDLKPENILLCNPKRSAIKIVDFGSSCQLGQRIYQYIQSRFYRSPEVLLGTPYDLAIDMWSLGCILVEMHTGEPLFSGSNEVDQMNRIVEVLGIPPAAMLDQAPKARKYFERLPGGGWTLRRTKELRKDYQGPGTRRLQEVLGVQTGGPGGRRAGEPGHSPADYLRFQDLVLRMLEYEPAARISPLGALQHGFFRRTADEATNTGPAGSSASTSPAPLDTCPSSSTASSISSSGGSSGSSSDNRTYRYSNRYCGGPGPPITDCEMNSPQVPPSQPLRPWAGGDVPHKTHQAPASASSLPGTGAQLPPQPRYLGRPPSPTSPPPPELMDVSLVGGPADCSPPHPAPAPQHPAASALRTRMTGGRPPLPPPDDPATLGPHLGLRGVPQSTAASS

SMILES | IC50 [1] | IC50 [2] | further results
COc1cccc(-c2n[nH]c3ncc(Nc4cccc(O)c4)cc23)c1 | 950 nM | 191 nM | 
c1ccc(-c2cnc3[nH]nc(-c4ccccc4)c3c2)cc1 | > 5000 nM | > 5000 nM | 
O=C(O)c1ccc(-c2n[nH]c3ncc(Br)cc23)cc1 |  | 1050 nM | 
COc1ccc(-c2cnc3[nH]nc(-c4cccc(NC(C)=O)c4)c3c2)cc1OC | 632 nM | 287 nM | 
O=[N+]([O-])c1cccc(-c2n[nH]c3ncc(Br)cc23)c1 |  | > 5000 nM | 
CC(=O)Nc1cccc(-c2n[nH]c3ncc(Br)cc23)c1 | 638 nM | 257 nM | 
COc1ccc(-c2n[nH]c3ncc(Nc4cccc(OCc5ccccc5)c4)cc23)cc1 | 309 nM | 309 nM | 
COc1cccc(-c2n[nH]c3ncc(Nc4cccc(OCc5ccccc5)c4)cc23)c1 | > 5000 nM | 3680 nM | 
Brc1cnc2[nH]nc(-c3cncnc3)c2c1 | 92 nM | 4040 nM | 
COc1cccc(-c2n[nH]c3ncc(Br)cc23)c1 |  | > 5000 nM | 
Nc1cccc(-c2n[nH]c3ncc(Br)cc23)c1 |  | 635 nM | 
COc1ccc(-c2n[nH]c3ncc(Nc4cc(C(F)(F)F)cc(C(F)(F)F)c4)cc23)cc1 | 3550 nM | 1270 nM | 
COc1cccc(-c2n[nH]c3ncc(Nc4ccccc4)cc23)c1 | 2820 nM | 575 nM | 
Brc1cnc2[nH]nc(-c3ccsc3)c2c1 |  | 736 nM | 
COc1ccc(-c2n[nH]c3ncc(Nc4ccccc4)cc23)cc1 | 365 nM | 188 nM | 
Oc1ccc(-c2n[nH]c3ncc(-c4ccc(O)c(O)c4)cc23)cc1 |  |  | IC50 (LoVo): 19100 nM; IC50 (SW480 [3]): 4130 nM; Activity (SW480 [4]): Active; IC50 (RKO): 1100 nM; IC50 (SW-620 [5]): 3970 nM; Activity (DLD-1 [6]): Active; Activity (SW-620 [7]): Active; Activity (SW480 [8]): Active; Activity (SW480 [9]): Active; Activity (SW-620 [10]): Active; IC50 (LS174T): 37500 nM; IC50 (HCT-15): 20100 nM; IC50 (HT-29): 10900 nM; Activity (HCT-116 [11]): Active; Activity (SW-620 [12]): Active; IC50 (HCT-116 [13]): 1570 nM; Activity (Colon cancer cell line): Active; IC50 (DLD-1 [14]): 2450 nM; IC50 (COLO 205): 6220 nM
Brc1cnc2[nH]nc(-c3ccccc3)c2c1 |  | 2040 nM | 
CC(=O)Nc1ccc(-c2n[nH]c3ncc(Br)cc23)cc1 | 1110 nM | 568 nM | 
O=[N+]([O-])c1ccc(-c2n[nH]c3ncc(Br)cc23)cc1 |  | > 5000 nM | 
Brc1cnc2[nH]nc(-c3ccc4cc[nH]c4c3)c2c1 |  | 615 nM | 

Now from value to compound, other results behind:

IC50 [1] | IC50 [2] | SMILES | further results
24 nM | 29 nM | CC(=O)Nc1cccc(-c2n[nH]c3ncc(-c4ccc(O)c(O)c4)cc23)c1 | 
 | 10 nM | NC(=O)Nc1ccc(-c2cnc3[nH]nc(-c4ccc(O)cc4)c3c2)cc1 | 
 | 54 nM | COc1ccc(-c2n[nH]c3ncc(Br)cc23)cc1 | 
 | 15 nM | COc1ncc(-c2n[nH]c3ncc(-c4ccc(O)c(O)c4)cc23)cn1 | 
 | 5 nM | CS(=O)(=O)Nc1ccc(-c2cnc3[nH]nc(-c4ccc(O)cc4)c3c2)cc1 | 
75 nM | 97 nM | COc1ccc(-c2n[nH]c3ncc(-c4ccc(OC)c(OC)c4)cc23)cc1 | 
5 nM | 6 nM | Oc1ccc(-c2cnc3[nH]nc(-c4ccc(O)cc4)c3c2)cc1 | 
 | 121 nM | Brc1cnc2[nH]nc(-c3cnn(Cc4ccccc4)c3)c2c1 | 
299 nM | 167 nM | COc1ncc(-c2n[nH]c3ncc(-c4ccc(OC)c(OC)c4)cc23)cn1 | 
33 nM | 31 nM | COc1ccc(-c2n[nH]c3ncc(Nc4cccc(O)c4)cc23)cc1 | 
8 nM | 7 nM | COc1ccc(-c2n[nH]c3ncc(-c4ccc(NC(C)=O)cc4)cc23)cc1 | 
44 nM | 56 nM | Oc1ccc(-c2cnc3[nH]nc(-c4ccccc4)c3c2)cc1 | 
56 nM | 87 nM | Oc1ccc(-c2n[nH]c3ncc(Br)cc23)cc1 | 
 | 141 nM | COc1ncc(-c2n[nH]c3ncc(Br)cc23)cn1 | 
 | 2 nM | COc1ccc(-c2n[nH]c3ncc(-c4ccc(NC(N)=O)cc4)cc23)cc1 | 
213 nM | 39 nM | Oc1cccc(-c2cnc3[nH]nc(-c4cccc(O)c4)c3c2)c1 | 
 | 13 nM | CC(=O)Nc1ccc(-c2cnc3[nH]nc(-c4ccc(O)cc4)c3c2)cc1 | 
